Data from ChEMBL document CHEMBL5058577, “EUbOPEN Chemogenomics Library 2 (Multiplex)” (2022).

System: Fibroblast
Assay: Multiplex assay against human fibroblast
Type: toxicity, cell-based
Procedure, shortened: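 On a CQ1 microscope at 37°C and 5% CO2, live cells were imaged after compound addition. They had been stained at seeding with Hoechst33342, BioTracker Green Microtubule Cytoskeleton Dye, MitoTracker Red and Annexin V Alexa Fluor 680. CellPathfinder machine-learning gating assigned cells to Hoechst high-intensity objects or normal cells, normal cells to healthy, pyknosed or fragmented nuclei, and pyknosed cells to mitotic or apoptotic. Tubulin, mitochondrial-mass and membrane-permeability phenotypes are per cents of healthy-nucleus cells.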

[1] = 12 h, 1 µM, compound concentration 1 uM, replicate 1
[2] = 12 h, 1 µM, compound concentration 1 uM, replicate 2
[3] = 12 h, 10 µM, compound concentration 10 uM, replicate 1
[4] = 12 h, 10 µM, compound concentration 10 uM, replicate 2
[5] = 24 h, 1 µM, compound concentration 1 uM, replicate 1
[6] = 24 h, 1 µM, compound concentration 1 uM, replicate 2
[7] = 24 h, 10 µM, compound concentration 10 uM, replicate 1
[8] = 24 h, 10 µM, compound concentration 10 uM, replicate 2
[9] = 48 h, 1 µM, compound concentration 1 uM, replicate 1
[10] = 48 h, 1 µM, compound concentration 1 uM, replicate 2
[11] = 48 h, 10 µM, compound concentration 10 uM, replicate 1
[12] = 48 h, 10 µM, compound concentration 10 uM, replicate 2

Cc1ccc(/C(=C\CN2CCCC2)c2ccccn2)cc1 [TRIPROLIDINE]
Population Apoptotic (%) [1]: 52% | Population Fragmented Nuclei (%) [1]: 17% | Population Healthy Nuclei (%) [1]: 64% | Population Hoechst High Intensity Objects (%) [1]: 3% | Population Membrane Permeable-Phenotype (%) [1]: 0% | Population Mitochondria Different-Phenotype (%) [1]: 9% | Population Mitotic Cells (%) [1]: 47% | Population Normal (%) [1]: 96% | Population Pyknosed Nuclei (%) [1]: 18% | Population Tubulin-Different-Phenotype (%) [1]: 29% | Total Cell Count [1]: 119 | Population Apoptotic (%) [2]: 41% | Population Fragmented Nuclei (%) [2]: 28% | Population Healthy Nuclei (%) [2]: 45% | Population Hoechst High Intensity Objects (%) [2]: 4% | Population Membrane Permeable-Phenotype (%) [2]: 1% | Population Mitotic Cells (%) [2]: 58% | Population Normal (%) [2]: 95% | Population Pyknosed Nuclei (%) [2]: 25% | Population Tubulin-Different-Phenotype (%) [2]: 60% | Total Cell Count [2]: 127 | Population Apoptotic (%) [3]: 57% | Population Fragmented Nuclei (%) [3]: 14% | Population Healthy Nuclei (%) [3]: 64% | Population Hoechst High Intensity Objects (%) [3]: 2% | Population Membrane Permeable-Phenotype (%) [3]: 0% | Population Mitochondria Different-Phenotype (%) [3]: 5% | Population Mitotic Cells (%) [3]: 42% | Population Normal (%) [3]: 97% | Population Pyknosed Nuclei (%) [3]: 20% | Population Tubulin-Different-Phenotype (%) [3]: 44% | Total Cell Count [3]: 139 | Population Apoptotic (%) [4]: 50% | Population Fragmented Nuclei (%) [4]: 26% | Population Healthy Nuclei (%) [4]: 52% | Population Membrane Permeable-Phenotype (%) [4]: 9% | Population Mitochondria Different-Phenotype (%) [4]: 9% | Population Mitotic Cells (%) [4]: 50% | Population Pyknosed Nuclei (%) [4]: 21% | Population Tubulin-Different-Phenotype (%) [4]: 59% | Total Cell Count [4]: 141 | Population Apoptotic (%) [5]: 43% | Population Fragmented Nuclei (%) [5]: 17% | Population Healthy Nuclei (%) [5]: 69% | Population Hoechst High Intensity Objects (%) [5]: 4% | Population Membrane Permeable-Phenotype (%) [5]: 1% | Population Mitochondria Different-Phenotype (%) [5]: 3% | Population Mitotic Cells (%) [5]: 56% | Population Normal (%) [5]: 95% | Population Pyknosed Nuclei (%) [5]: 13% | Population Tubulin-Different-Phenotype (%) [5]: 23% | Total Cell Count [5]: 128 | Population Apoptotic (%) [6]: 46% | Population Fragmented Nuclei (%) [6]: 29% | Population Healthy Nuclei (%) [6]: 43% | Population Hoechst High Intensity Objects (%) [6]: 9% | Population Membrane Permeable-Phenotype (%) [6]: 6% | Population Mitochondria Different-Phenotype (%) [6]: 6% | Population Mitotic Cells (%) [6]: 53% | Population Normal (%) [6]: 90% | Population Pyknosed Nuclei (%) [6]: 27% | Population Tubulin-Different-Phenotype (%) [6]: 64% | Total Cell Count [6]: 121 | Population Apoptotic (%) [7]: 47% | Population Fragmented Nuclei (%) [7]: 15% | Population Healthy Nuclei (%) [7]: 68% | Population Hoechst High Intensity Objects (%) [7]: 4% | Population Membrane Permeable-Phenotype (%) [7]: 0% | Population Mitochondria Different-Phenotype (%) [7]: 3% | Population Mitotic Cells (%) [7]: 52% | Population Normal (%) [7]: 95% | Population Pyknosed Nuclei (%) [7]: 15% | Population Tubulin-Different-Phenotype (%) [7]: 41% | Total Cell Count [7]: 142 | Population Apoptotic (%) [8]: 58% | Population Fragmented Nuclei (%) [8]: 29% | Population Healthy Nuclei (%) [8]: 52% | Population Hoechst High Intensity Objects (%) [8]: 2% | Population Membrane Permeable-Phenotype (%) [8]: 6% | Population Mitochondria Different-Phenotype (%) [8]: 12% | Population Mitotic Cells (%) [8]: 41% | Population Normal (%) [8]: 97% | Population Pyknosed Nuclei (%) [8]: 17% | Population Tubulin-Different-Phenotype (%) [8]: 62% | Total Cell Count [8]: 141 | Population Apoptotic (%) [9]: 54% | Population Fragmented Nuclei (%) [9]: 26% | Population Healthy Nuclei (%) [9]: 65% | Population Hoechst High Intensity Objects (%) [9]: 3% | Population Membrane Permeable-Phenotype (%) [9]: 1% | Population Mitochondria Different-Phenotype (%) [9]: 2% | Population Mitotic Cells (%) [9]: 45% | Population Normal (%) [9]: 96% | Population Pyknosed Nuclei (%) [9]: 8% | Population Tubulin-Different-Phenotype (%) [9]: 31% | Total Cell Count [9]: 135 | Population Apoptotic (%) [10]: 52% | Population Fragmented Nuclei (%) [10]: 29% | Population Healthy Nuclei (%) [10]: 48% | Population Hoechst High Intensity Objects (%) [10]: 7% | Population Membrane Permeable-Phenotype (%) [10]: 7% | Population Mitochondria Different-Phenotype (%) [10]: 10% | Population Mitotic Cells (%) [10]: 48% | Population Normal (%) [10]: 92% | Population Pyknosed Nuclei (%) [10]: 21% | Population Tubulin-Different-Phenotype (%) [10]: 57% | Total Cell Count [10]: 124 | Population Apoptotic (%) [11]: 38% | Population Fragmented Nuclei (%) [11]: 20% | Population Healthy Nuclei (%) [11]: 69% | Population Hoechst High Intensity Objects (%) [11]: 7% | Population Membrane Permeable-Phenotype (%) [11]: 1% | Population Mitochondria Different-Phenotype (%) [11]: 6% | Population Mitotic Cells (%) [11]: 61% | Population Normal (%) [11]: 92% | Population Pyknosed Nuclei (%) [11]: 9% | Population Tubulin-Different-Phenotype (%) [11]: 35% | Total Cell Count [11]: 142 | Population Apoptotic (%) [12]: 42% | Population Fragmented Nuclei (%) [12]: 32% | Population Healthy Nuclei (%) [12]: 56% | Population Hoechst High Intensity Objects (%) [12]: 5% | Population Membrane Permeable-Phenotype (%) [12]: 5% | Population Mitochondria Different-Phenotype (%) [12]: 9% | Population Mitotic Cells (%) [12]: 57% | Population Normal (%) [12]: 94% | Population Pyknosed Nuclei (%) [12]: 10% | Population Tubulin-Different-Phenotype (%) [12]: 54% | Total Cell Count [12]: 140

CCCC(CCC)C(=O)O [VALPROIC ACID]
Population Apoptotic (%) [1]: 42% | Population Fragmented Nuclei (%) [1]: 13% | Population Healthy Nuclei (%) [1]: 65% | Population Hoechst High Intensity Objects (%) [1]: 3% | Population Membrane Permeable-Phenotype (%) [1]: 2% | Population Mitochondria Different-Phenotype (%) [1]: 2% | Population Mitotic Cells (%) [1]: 57% | Population Normal (%) [1]: 96% | Population Pyknosed Nuclei (%) [1]: 21% | Population Tubulin-Different-Phenotype (%) [1]: 27% | Population Apoptotic (%) [2]: 57% | Population Fragmented Nuclei (%) [2]: 20% | Population Healthy Nuclei (%) [2]: 47% | Population Hoechst High Intensity Objects (%) [2]: 8% | Population Membrane Permeable-Phenotype (%) [2]: 10% | Population Mitochondria Different-Phenotype (%) [2]: 14% | Population Mitotic Cells (%) [2]: 42% | Population Normal (%) [2]: 91% | Population Pyknosed Nuclei (%) [2]: 31% | Population Tubulin-Different-Phenotype (%) [2]: 49% | Population Apoptotic (%) [3]: 30% | Population Fragmented Nuclei (%) [3]: 29% | Population Healthy Nuclei (%) [3]: 60% | Population Hoechst High Intensity Objects (%) [3]: 4% | Population Membrane Permeable-Phenotype (%) [3]: 1% | Population Mitochondria Different-Phenotype (%) [3]: 3% | Population Mitotic Cells (%) [3]: 70% | Population Normal (%) [3]: 95% | Population Pyknosed Nuclei (%) [3]: 9% | Population Tubulin-Different-Phenotype (%) [3]: 16% | Population Apoptotic (%) [4]: 43% | Population Fragmented Nuclei (%) [4]: 16% | Population Healthy Nuclei (%) [4]: 53% | Population Hoechst High Intensity Objects (%) [4]: 2% | Population Membrane Permeable-Phenotype (%) [4]: 4% | Population Mitochondria Different-Phenotype (%) [4]: 8% | Population Mitotic Cells (%) [4]: 56% | Population Normal (%) [4]: 97% | Population Pyknosed Nuclei (%) [4]: 30% | Population Tubulin-Different-Phenotype (%) [4]: 41% | Population Apoptotic (%) [5]: 42% | Population Fragmented Nuclei (%) [5]: 11% | Population Healthy Nuclei (%) [5]: 69% | Population Hoechst High Intensity Objects (%) [5]: 5% | Population Membrane Permeable-Phenotype (%) [5]: 1% | Population Mitochondria Different-Phenotype (%) [5]: 2% | Population Mitotic Cells (%) [5]: 57% | Population Normal (%) [5]: 95% | Population Pyknosed Nuclei (%) [5]: 19% | Population Tubulin-Different-Phenotype (%) [5]: 22% | Population Apoptotic (%) [6]: 48% | Population Fragmented Nuclei (%) [6]: 22% | Population Healthy Nuclei (%) [6]: 53% | Population Hoechst High Intensity Objects (%) [6]: 7% | Population Membrane Permeable-Phenotype (%) [6]: 3% | Population Mitochondria Different-Phenotype (%) [6]: 7% | Population Mitotic Cells (%) [6]: 51% | Population Normal (%) [6]: 92% | Population Pyknosed Nuclei (%) [6]: 24% | Population Tubulin-Different-Phenotype (%) [6]: 54% | Population Apoptotic (%) [7]: 50% | Population Fragmented Nuclei (%) [7]: 27% | Population Healthy Nuclei (%) [7]: 66% | Population Hoechst High Intensity Objects (%) [7]: 6% | Population Membrane Permeable-Phenotype (%) [7]: 0% | Population Mitochondria Different-Phenotype (%) [7]: 1% | Population Mitotic Cells (%) [7]: 50% | Population Normal (%) [7]: 93% | Population Pyknosed Nuclei (%) [7]: 5% | Population Tubulin-Different-Phenotype (%) [7]: 21% | Population Apoptotic (%) [8]: 38% | Population Fragmented Nuclei (%) [8]: 30% | Population Healthy Nuclei (%) [8]: 46% | Population Hoechst High Intensity Objects (%) [8]: 3% | Population Membrane Permeable-Phenotype (%) [8]: 5% | Population Mitochondria Different-Phenotype (%) [8]: 4% | Population Mitotic Cells (%) [8]: 61% | Population Normal (%) [8]: 96% | Population Pyknosed Nuclei (%) [8]: 23% | Population Tubulin-Different-Phenotype (%) [8]: 41% | Population Apoptotic (%) [9]: 55% | Population Fragmented Nuclei (%) [9]: 18% | Population Healthy Nuclei (%) [9]: 66% | Population Hoechst High Intensity Objects (%) [9]: 7% | Population Membrane Permeable-Phenotype (%) [9]: 0% | Population Mitochondria Different-Phenotype (%) [9]: 1% | Population Mitotic Cells (%) [9]: 44% | Population Normal (%) [9]: 92% | Population Pyknosed Nuclei (%) [9]: 14% | Population Tubulin-Different-Phenotype (%) [9]: 19% | Population Apoptotic (%) [10]: 48% | Population Fragmented Nuclei (%) [10]: 36% | Population Healthy Nuclei (%) [10]: 44% | Population Membrane Permeable-Phenotype (%) [10]: 4% | Population Mitochondria Different-Phenotype (%) [10]: 7% | Population Mitotic Cells (%) [10]: 51% | Population Pyknosed Nuclei (%) [10]: 19% | Population Tubulin-Different-Phenotype (%) [10]: 55% | Population Apoptotic (%) [11]: 60% | Population Fragmented Nuclei (%) [11]: 30% | Population Healthy Nuclei (%) [11]: 60% | Population Hoechst High Intensity Objects (%) [11]: 1% | Population Membrane Permeable-Phenotype (%) [11]: 0% | Population Mitochondria Different-Phenotype (%) [11]: 1% | Population Mitotic Cells (%) [11]: 40% | Population Normal (%) [11]: 98% | Population Pyknosed Nuclei (%) [11]: 8% | Population Tubulin-Different-Phenotype (%) [11]: 18% | Population Fragmented Nuclei (%) [12]: 33% | Population Healthy Nuclei (%) [12]: 51% | Population Hoechst High Intensity Objects (%) [12]: 5% | Population Membrane Permeable-Phenotype (%) [12]: 6% | Population Mitochondria Different-Phenotype (%) [12]: 5% | Population Mitotic Cells (%) [12]: 39% | Population Normal (%) [12]: 94% | Population Pyknosed Nuclei (%) [12]: 15% | Population Tubulin-Different-Phenotype (%) [12]: 46%
